Laboratory results from PubChem BioAssay.
Activity calls are given as the source filed them.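 The calls were made as follows, unless noted: active = viability at or below 30% in both replicate assays; inconclusive = viability at or below 30% in just one of the two assays; inactive = the rest.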

Experiments:
[1] = reducers of endogenous Her2 protein level, primary screen, SKBR3 breast tumor cells, AlphaScreen, ATP viability (AID 461;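 active = Her2 level under about 52% in both replicate screens, with viability over 70% of control, limit read from the data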;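 as to Her2 level: lower value means less Her2 protein in the cells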;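 as to viability: percent of carrier control wells set as 100% viability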); details: 18-24 h, measured here: SKBR3 viability, ATP luminescence, at 10 µM
[2] = target: Receptor tyrosine-protein kinase erbB-2 (Homo sapiens) (UniProt P04626); assay: as above; details: 18-24 h, at 10 µM, stronger effect = lower value
[3] = SK-BR-3 cell growth inhibitors, pilot screen, 24 h, human (AID 572;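 active = viability at or below 10% of carrier control in both of two separate runs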;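 also: compound exposure lasted between 18 and 24 h rather than exactly 24 h; 100% = carrier-treated control wells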); details: SK-BR-3 viability, CellTiter-Glo luminescence, at 10 µM, stronger effect = lower value
[4] = HUVEC growth inhibition – cell-based, human, primary screen (AID 575); details: HUVEC proliferation, CellTiter-Glo luminescence, 72 h; at 10 µM; stronger effect = lower value;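 also: 100% = median of untreated cell wells with 0.1% DMSO on each plate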
Outline: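 Assay system: Primary human umbilical vein endothelial cells | Quantity: 1250 cells per well | Medium: Supplemented EBM, 2% fetal bovine serum | Detection: CellTiter-Glo luminescence measuring cellular ATP | Read-out: % viability vs DMSO wells | Plate: Collagen-coated 384-well format | Times: 72 h exposure, 37 °C, 5% CO2, 30 min RT equilibration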

[5] = growth inhibitors of H69AR lung tumor, primary screen, human, duplicate replicates (AID 580;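 active = viability at or under a set limit in both replicates, limit being median viability minus 3 SD, cut at about 48% in these data, passing the limit was not always enough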;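 also: 100% = mean luminescence of untreated wells and 0% = no signal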); details: H69AR lung tumor cells viability, ATP luminescence, 72 h; at 10 µM; stronger effect = lower value
[6] = reversal of MRP1-mediated doxorubicin resistance, pilot screen, H69AR cells, doxorubicin co-treatment (AID 601;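 active = viability loss from added drug above about 55%, and viability with drug at most 40%, in both replicates, limit read from the data, passing the limit was not always enough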); details: CellTiter-Glo, 72 h, at 10 µM; for differential viability (reversal): stronger effect = higher value
[7] = 384-well plate pilot, post-Golgi transport modulator project, inhibition of yeast transport mutant growth (AID 636; in the data active = inhibition above about 31%); details: absorbance 615 nm, about 18 h, stronger effect = higher value
[8] = growth suppression of yeast trafficking mutant, preliminary HTS, modulators of trafficking downstream of Golgi apparatus project, 1536-format plate, OD 615 nm (AID 637; in the data active = inhibition above about 30%); details: yeast transport mutant growth, absorbance 615 nm, 18 h; stronger effect = higher value
[9] = H69AR cells + 2 uM doxorubicin, measured here: viability with 2 uM doxorubicin, stronger effect = lower value
[10] = H69AR cells, compound alone cytotoxicity

Receptor tyrosine-protein kinase erbB-2 (Homo sapiens), sequence (P04626 whole entry, looked up): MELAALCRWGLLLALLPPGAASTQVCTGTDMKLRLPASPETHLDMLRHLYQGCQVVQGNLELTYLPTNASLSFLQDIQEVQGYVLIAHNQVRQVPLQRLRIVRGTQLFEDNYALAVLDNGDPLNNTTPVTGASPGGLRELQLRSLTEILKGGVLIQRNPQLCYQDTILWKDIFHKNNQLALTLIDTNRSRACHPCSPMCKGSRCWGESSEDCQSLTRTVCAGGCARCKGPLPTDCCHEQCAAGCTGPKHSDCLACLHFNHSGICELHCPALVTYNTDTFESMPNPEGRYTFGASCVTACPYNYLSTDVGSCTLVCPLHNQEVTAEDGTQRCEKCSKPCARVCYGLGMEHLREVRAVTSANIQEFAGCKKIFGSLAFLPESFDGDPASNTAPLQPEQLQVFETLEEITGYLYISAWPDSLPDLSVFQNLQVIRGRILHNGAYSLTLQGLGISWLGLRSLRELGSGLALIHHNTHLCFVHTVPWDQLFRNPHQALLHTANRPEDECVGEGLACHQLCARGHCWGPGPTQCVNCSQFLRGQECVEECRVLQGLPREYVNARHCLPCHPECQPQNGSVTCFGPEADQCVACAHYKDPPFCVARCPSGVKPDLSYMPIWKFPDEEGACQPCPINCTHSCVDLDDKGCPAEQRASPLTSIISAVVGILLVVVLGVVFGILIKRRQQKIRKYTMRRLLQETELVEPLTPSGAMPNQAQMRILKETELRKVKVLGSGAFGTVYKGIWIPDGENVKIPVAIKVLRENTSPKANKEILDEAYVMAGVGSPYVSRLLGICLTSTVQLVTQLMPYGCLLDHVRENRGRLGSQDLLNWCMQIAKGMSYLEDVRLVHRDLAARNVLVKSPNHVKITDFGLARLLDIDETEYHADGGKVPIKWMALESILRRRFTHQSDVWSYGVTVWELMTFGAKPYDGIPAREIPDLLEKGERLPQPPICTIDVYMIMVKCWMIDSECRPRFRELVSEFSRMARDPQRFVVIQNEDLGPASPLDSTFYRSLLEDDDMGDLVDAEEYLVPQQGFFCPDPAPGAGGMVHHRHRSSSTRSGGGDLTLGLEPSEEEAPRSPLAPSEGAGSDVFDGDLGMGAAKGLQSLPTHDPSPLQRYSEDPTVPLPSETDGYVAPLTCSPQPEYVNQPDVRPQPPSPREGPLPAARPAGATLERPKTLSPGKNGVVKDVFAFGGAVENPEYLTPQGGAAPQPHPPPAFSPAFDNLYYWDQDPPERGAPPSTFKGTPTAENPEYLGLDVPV

Row | Structure (SMILES) | viability [1] [%] | Her2 level [2] | viability [3] | viability [4] | viability [5] | differential viability (reversal) ([6]; H69AR cells + 2 uM doxorubicin) | viability [6, 9] [%] | viability [6, 10] [%] | inhibition [7] | inhibition [8]
1 | CCOC(=O)CSc1cn2c(n1)CCC2 | 99.5 | 103% (inactive) | 99.5% (inactive) | 92% (inactive) | 92.4% (inactive) | -2.28% (inactive) | 94.7 | 92.4 | -0.79% (inactive) | -8.87% (inactive)
2 | Cc1cc(C(=O)Nc2ccccc2C#N)n(-c2ccccc2)n1 | 97.5 | 100% (inactive) | 97.5% (inactive) | 92.8% (inactive) | 93.9% (inactive) | -3.06% (inactive) | 97 | 93.9 | 2.93% (inactive) | 0% (inactive)
3 | COCCOC(=O)C1=C(C)Nc2ncnn2C1c1ccc(F)cc1 (stereo not given) | 90 | 87.5% (inactive) | 90% (inactive) | 103% (inactive) | 85.8% (inactive) | 3.85% (inactive) | 82 | 85.8 | -3.6% (inactive) | -1.48% (inactive)
4 | CN(C)c1ccc(/C=C/c2ccncc2)cc1 | 96 | 152% (inactive) | 96% (inactive) | 89.9% (inactive) | 90.5% (inactive) | 0.41% (inactive) | 90.1 | 90.5 | 3.03% (inactive) | 4% (inactive)
5 | COc1ccc(OCc2nc(N)nc(Nc3cccc(C)c3C)n2)cc1 | 98.5 | 120% (inactive) | 98.5% (inactive) | 111% (inactive) | 103% (inactive) | 7.49% (inactive) | 96 | 103 | -4.55% (inactive) | -6% (inactive)
6 | O=C(Nc1ccc2c(c1)OCCO2)C1CCCN1S(=O)(=O)c1cccc2cccnc12 (stereo not given) | 92 | 100% (inactive) | 92% (inactive) | 100% (inactive) | 96.8% (inactive) | 14.4% (inactive) | 82.3 | 96.8 | -1.33% (inactive) | -0.98% (inactive)
7 | FC(F)Oc1ccc(-c2csc(Cc3nnc4n3CCCCC4)n2)cc1 | 78 | 102% (inactive) | 78% (inactive) | 110% (inactive) | 97.2% (inactive) | 5.74% (inactive) | 91.5 | 97.2 | -7.26% (inactive) | -9.05% (inactive)
8 | Cc1cnc(C(=O)OCC(=O)Nc2ccc(Oc3ccccc3)cc2)cn1 | 77 | 102% (inactive) | 77% (inactive) | 91.5% (inactive) | 91.9% (inactive) | 9.6% (inactive) | 82.3 | 91.9 | 5.51% (inactive) | -21.7% (inactive)
9 | COC(=O)Cn1c2c(c3cc(C)ccc31)CCCC2 | 83 | 99% (inactive) | 83% (inactive) | 103% (inactive) | 102% (inactive) | 8.28% (inactive) | 94.1 | 102 | -4.74% (inactive) | 4.75% (inactive)
10 | COc1ccc2c(c1)C(C)=CC(C)(C)N2C(=O)C(C)N1C(=O)c2ccccc2C1=O (stereo not given) | 109 | 104% (inactive) | 109% (inactive) | 81.6% (inactive) | 85.7% (inactive) | -1.3% (inactive) | 87 | 85.7 | -5.71% (inactive) | -3.33% (inactive)
11 | COc1ccc(NC(=O)Nc2ccc(C)cc2OC(F)F)cc1OC | 95 | 79.5% (inactive) | 95% (inactive) | 88% (inactive) | 93% (inactive) | 6.81% (inactive) | 86.1 | 93 | -3.95% (inactive) | -6.67% (inactive)
12 | O=C(c1cc(S(=O)(=O)N2CCOCC2)ccc1F)N1CCCc2ccccc21 | 99 | 87% (inactive) | 99% (inactive) | 102% (inactive) | 90.9% (inactive) | -3.44% (inactive) | 94.3 | 90.9 | 0.64% (inactive) | -2.83% (inactive)
13 | COC(=O)CCCCCNc1ccc(C(=O)OC)cc1N | 107 | 86% (inactive) | 107% (inactive) | 98.5% (inactive) | 91.5% (inactive) | 6.14% (inactive) | 85.4 | 91.5 | -7.16% (inactive) | -6.5% (inactive)
14 | Nc1nonc1-c1noc(CCCCCN2C(=O)c3ccccc3C2=O)n1 | 102 | 102% (inactive) | 102% (inactive) | 108% (inactive) | 105% (inactive) | 7.63% (inactive) | 97.6 | 105 | -4.4% (inactive) | -6.61% (inactive)
15 | CCC(CC)C(=O)Nc1cccc(C(=O)NCc2ccco2)c1 | 94 | 104% (inactive) | 94% (inactive) | 100% (inactive) | 69.1% (inactive) | -20.5% (inactive) | 89.6 | 69.1 | -3.24% (inactive) | -1.64% (inactive)
16 | COc1ccc(C2=NOC(C(=O)NCCCN3CCOCC3)C2)cc1 (stereo not given) | 109 | 100% (inactive) | 109% (inactive) | 116% (inactive) | 87.3% (inactive) | 1.06% (inactive) | 86.2 | 87.3 | -6.71% (inactive) | 9.34% (inactive)

Row | Structure (SMILES) | viability [1] [%] | Her2 level [2] | viability [3] | viability [4] | viability [5] | differential viability (reversal) ([6]; H69AR cells + 2 uM doxorubicin) | viability [6, 9] [%] | viability [6, 10] [%] | inhibition [7] | inhibition [8]
17 | COc1ccccc1C(=O)Nc1ccc(S(=O)(=O)N2CCCC2)cc1 | 95.5 | 76.5% (inactive) | 95.5% (inactive) | 81.9% (inactive) | 94.5% (inactive) | 16.2% (inactive) | 78.4 | 94.5 | -4.93% (inactive) | 0.49% (inactive)
18 | COc1ccc(NC(=O)C(C)NS(=O)(=O)c2ccc(NC(C)=O)cc2)cc1Cl (stereo not given) | 124 | 97% (inactive) | 124% (inactive) | 103% (inactive) | 95% (inactive) | 7.65% (inactive) | 87.4 | 95 | -6% (inactive) | -1.75% (inactive)
19 | CC(=O)Nc1cccc(NC(=O)c2oc3ccccc3c2C)c1 | 81.5 | 92.5% (inactive) | 81.5% (inactive) | 76.8% (inactive) | 68.9% (inactive) | -12.4% (inactive) | 81.3 | 68.9 | -4.8% (inactive) | -1.43% (inactive)
20 | COc1cccc(C2=NOC(C(=O)Nc3ccc(C(C)=O)cc3)C2)c1 (stereo not given) | 96 | 98.5% (inactive) | 96% (inactive) | 96.6% (inactive) | 100% (inactive) | 16.6% (inactive) | 83.6 | 100 | -1.58% (inactive) | -4.73% (inactive)
21 | O=C(c1ccco1)N1CCN(S(=O)(=O)c2ccc(Oc3ccccc3)cc2)CC1 | 82 | 102% (inactive) | 82% (inactive) | 78.6% (inactive) | 90.6% (inactive) | -6.27% (inactive) | 96.8 | 90.6 | -1.35% (inactive) | 5.74% (inactive)
22 | Cn1ccnc1SCCC#N | 100 | 89.5% (inactive) | 100% (inactive) | 92.5% (inactive) | 99% (inactive) | 1.65% (inactive) | 97.3 | 99 | -2% (inactive) | 11% (inactive)
23 | O=C(/C=N/O)Nc1cccnc1 | 110 | 90% (inactive) | 110% (inactive) | 91.3% (inactive) | 83.2% (inactive) | -6.35% (inactive) | 89.6 | 83.2 | -1.84% (inactive) | 3.71% (inactive)
24 | CSc1ccc(Cn2nnc(C(=O)NCc3ccccc3)c2N)cc1 | 96.5 | 91.5% (inactive) | 96.5% (inactive) | 76.4% (inactive) | 103% (inactive) | 0.465% (inactive) | 103 | 103 | -1.87% (inactive) | 0.16% (inactive)
25 | CC1(C)CC(=O)C(CC2=C(O)CC(C)(C)CC2=O)=C(O)C1 | 95 | 91% (inactive) | 95% (inactive) | 94.4% (inactive) | 102% (inactive) | 10.5% (inactive) | 91.8 | 102 | -3.68% (inactive) | -4% (inactive)
26 | c1csc(-c2nc3nc4ccccc4nc3n2Cc2ccc3c(c2)OCO3)c1 | 98.5 | 75% (inactive) | 98.5% (inactive) | 61.6% (inactive) | 78% (inactive) | 16.4% (inactive) | 61.6 | 78 | 10.5% (inactive) | 0.79% (inactive)
27 | CC(=O)c1cccc(NC(=O)N2C3CCC2CC(O)(c2cccnc2)C3)c1 (stereo not given) | 102 | 98.5% (inactive) | 102% (inactive) | 100% (inactive) | 106% (inactive) | 9.59% (inactive) | 96.7 | 106 | 0.41% (inactive) | -5.83% (inactive)
28 | CCC(=O)c1ccc(OCC(O)CN2CCN(S(=O)(=O)N3CCCCC3)CC2)cc1 (stereo not given) | 91 | 82% (inactive) | 91% (inactive) | 105% (inactive) | 110% (inactive) | 18.1% (inactive) | 92.2 | 110 | -3.33% (inactive) | 3.44% (inactive)
29 | O=C(c1ccc(Cl)c(F)c1F)N1CCCC1 | 88.5 | 106% (inactive) | 88.5% (inactive) | 98.4% (inactive) | 102% (inactive) | 11.3% (inactive) | 90.7 | 102 | -1.67% (inactive) | -10.2% (inactive)
30 | Cc1ccc2oc(C(=O)Nc3c(C)n(C)n(-c4ccccc4)c3=O)c(C)c2c1 | 84.5 | 102% (inactive) | 84.5% (inactive) | 97.2% (inactive) | 104% (inactive) | 20.3% (inactive) | 83.6 | 104 | -7.4% (inactive) | -10.3% (inactive)
31 | Cc1nc2ncnn2c(N2CCC(C(=O)NC3CCCC3)CC2)c1Cc1ccccc1 | 88 | 95% (inactive) | 88% (inactive) | 91.5% (inactive) | 73.6% (inactive) | 37.8% (inactive) | 35.8 | 73.6 | -5.48% (inactive) | -4.76% (inactive)
32 | NC(=O)c1c(NC(=O)CN2CCCC2)sc2c1CCCC2 | 104 | 114% (inactive) | 104% (inactive) | 95.9% (inactive) | 91.3% (inactive) | 4.73% (inactive) | 86.6 | 91.3 | -0.8% (inactive) | -5.57% (inactive)
